Measured values as given in ChEMBL document CHEMBL3352414, “Structure based inhibitor design targeting glycogen phosphorylase B. Virtual screening, synthesis, biochemical and biological assessment of novel N-acyl-β-d-glucopyranosylamines” (Bioorg Med Chem, 2014).

How the values were obtained:
[1] = biological target: T1, Glycogen phosphorylase, liver form (Homo sapiens, UniProt P06737); assay: Inhibition of glycogen phosphorylase a (unknown origin)
T1 sequence (P06737 whole entry): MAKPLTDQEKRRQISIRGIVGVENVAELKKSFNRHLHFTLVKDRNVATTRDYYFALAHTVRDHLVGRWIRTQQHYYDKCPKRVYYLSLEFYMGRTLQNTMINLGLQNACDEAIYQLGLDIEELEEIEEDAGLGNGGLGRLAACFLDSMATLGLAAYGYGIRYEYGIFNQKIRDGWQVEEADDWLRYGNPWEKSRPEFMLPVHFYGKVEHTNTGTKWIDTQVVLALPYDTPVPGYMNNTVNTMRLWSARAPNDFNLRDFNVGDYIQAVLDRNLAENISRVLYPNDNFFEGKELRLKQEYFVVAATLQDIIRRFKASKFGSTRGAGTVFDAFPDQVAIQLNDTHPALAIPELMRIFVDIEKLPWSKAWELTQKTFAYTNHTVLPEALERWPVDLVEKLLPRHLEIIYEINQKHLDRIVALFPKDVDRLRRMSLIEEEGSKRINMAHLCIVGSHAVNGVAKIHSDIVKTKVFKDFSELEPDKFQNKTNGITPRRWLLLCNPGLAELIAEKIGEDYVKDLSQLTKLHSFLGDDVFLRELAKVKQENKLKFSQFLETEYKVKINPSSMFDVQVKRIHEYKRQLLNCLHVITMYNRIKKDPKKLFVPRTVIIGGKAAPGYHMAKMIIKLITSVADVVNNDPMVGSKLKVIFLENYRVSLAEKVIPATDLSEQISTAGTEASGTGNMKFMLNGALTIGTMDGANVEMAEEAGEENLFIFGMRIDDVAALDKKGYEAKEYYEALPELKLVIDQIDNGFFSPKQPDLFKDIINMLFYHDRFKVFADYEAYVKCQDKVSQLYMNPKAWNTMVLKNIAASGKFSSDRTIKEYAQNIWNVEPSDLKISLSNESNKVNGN

[2] = biological target: T2, Glycogen phosphorylase, liver form (Rattus norvegicus) (UniProt P09811); assay: Inhibition of glycogen phosphorylase a in Wistar rat hepatocytes assessed as effect on conversion of GPa to GPb forms by measuring GPa level at 9 mM after 30 mins relative to 5 mM glucose; format: cell-based; set-up: scale not given: the % may be the effect or the level left; conditions: Hepatocyte
T2 sequence (whole entry): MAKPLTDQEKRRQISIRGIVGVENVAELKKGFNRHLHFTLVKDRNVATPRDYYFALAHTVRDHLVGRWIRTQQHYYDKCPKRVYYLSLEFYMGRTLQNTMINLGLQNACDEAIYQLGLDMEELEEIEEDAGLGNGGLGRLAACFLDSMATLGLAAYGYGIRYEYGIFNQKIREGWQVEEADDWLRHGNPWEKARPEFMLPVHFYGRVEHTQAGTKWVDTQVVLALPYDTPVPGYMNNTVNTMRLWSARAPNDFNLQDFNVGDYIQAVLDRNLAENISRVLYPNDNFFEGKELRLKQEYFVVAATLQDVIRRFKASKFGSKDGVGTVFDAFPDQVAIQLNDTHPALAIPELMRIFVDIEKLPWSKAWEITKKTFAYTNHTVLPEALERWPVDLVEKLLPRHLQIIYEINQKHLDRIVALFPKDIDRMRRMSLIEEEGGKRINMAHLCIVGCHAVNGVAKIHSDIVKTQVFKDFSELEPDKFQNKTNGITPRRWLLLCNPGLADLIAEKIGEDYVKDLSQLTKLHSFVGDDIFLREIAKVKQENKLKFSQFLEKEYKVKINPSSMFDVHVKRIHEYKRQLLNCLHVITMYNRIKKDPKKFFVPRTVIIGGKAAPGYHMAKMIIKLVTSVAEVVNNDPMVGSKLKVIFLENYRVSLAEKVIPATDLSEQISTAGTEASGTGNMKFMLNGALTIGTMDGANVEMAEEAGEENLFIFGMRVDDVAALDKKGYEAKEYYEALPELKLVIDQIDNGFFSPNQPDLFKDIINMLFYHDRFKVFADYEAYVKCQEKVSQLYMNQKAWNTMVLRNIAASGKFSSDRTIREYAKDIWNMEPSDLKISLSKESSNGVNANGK
Method in brief: (§1)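 Hepatocytes from male Wistar rats (200-300 g), isolated by collagenase perfusion, seeded at 6 x 10⁴ cells/cm² in MEM with 5% calf serum. After attachment they were cultured 24 h in serum-free MEM with 5 mM glucose, 10 nM dexamethasone and 1 nM insulin. Agents were added 1 h after the medium change and incubated 30 min. Cells were snap frozen, and GPa activity was read by coupling to glucose 6-phosphate dehydrogenase. Values are % of the 5 mM glucose control (with or without 9 mM 5-thioglucose); means ± SEM, n=5 preparations; paired t-test.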

[3] = biological target: T2, Glycogen phosphorylase, liver form (Rattus norvegicus); assay: Inhibition of glycogen phosphorylase a in Wistar rat hepatocytes assessed as effect on conversion of GPa to GPb forms by measuring GPa level at 20 uM after 30 mins relative to 5 mM glucose; format: cell-based; set-up: scale not given: the % may be the effect or the level left; conditions: Hepatocyte; method in brief: as §1
[4] = biological target: T3, Glycogen phosphorylase, muscle form (Oryctolagus cuniculus, UniProt P00489); assay: Inhibition of rabbit skeletal muscle glycogen phosphorylase b assessed as inorganic phosphate release; conditions: read-out: Ki
T3 sequence (P00489 whole entry): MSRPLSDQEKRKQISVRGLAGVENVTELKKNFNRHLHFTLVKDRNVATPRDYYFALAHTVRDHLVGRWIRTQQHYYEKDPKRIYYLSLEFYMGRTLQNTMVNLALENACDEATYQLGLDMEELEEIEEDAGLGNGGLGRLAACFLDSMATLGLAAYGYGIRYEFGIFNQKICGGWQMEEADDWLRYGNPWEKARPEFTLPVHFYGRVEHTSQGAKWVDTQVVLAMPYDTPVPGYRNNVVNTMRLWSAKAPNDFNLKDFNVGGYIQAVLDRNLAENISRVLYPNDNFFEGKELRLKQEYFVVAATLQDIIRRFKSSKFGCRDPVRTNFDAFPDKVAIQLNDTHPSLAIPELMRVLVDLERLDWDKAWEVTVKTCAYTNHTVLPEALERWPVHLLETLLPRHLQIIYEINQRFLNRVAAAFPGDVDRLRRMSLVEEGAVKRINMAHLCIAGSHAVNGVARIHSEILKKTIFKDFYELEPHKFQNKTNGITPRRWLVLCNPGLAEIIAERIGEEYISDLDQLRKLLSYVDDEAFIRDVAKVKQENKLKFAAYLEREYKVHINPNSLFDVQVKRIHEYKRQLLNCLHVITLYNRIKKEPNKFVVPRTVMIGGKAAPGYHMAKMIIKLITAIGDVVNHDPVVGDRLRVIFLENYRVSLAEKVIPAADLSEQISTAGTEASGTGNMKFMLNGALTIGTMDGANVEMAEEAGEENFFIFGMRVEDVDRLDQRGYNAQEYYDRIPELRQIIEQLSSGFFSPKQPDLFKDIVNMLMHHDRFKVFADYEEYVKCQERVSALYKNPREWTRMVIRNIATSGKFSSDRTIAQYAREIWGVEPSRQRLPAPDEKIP

[5] = biological target: T2, Glycogen phosphorylase, liver form (Rattus norvegicus); assay: Inhibition of glycogen phosphorylase a in Wistar rat hepatocytes assessed as effect on conversion of GPa to GPb forms by measuring GPa level at 2 uM after 30 mins relative to 5 mM glucose; format: cell-based; set-up: scale not given: the % may be the effect or the level left; conditions: Hepatocyte; method in brief: as §1
[6] = Octanol water partition coefficient, logP of the compound; format: physicochemical
[7] = Permeability in human Caco2 cells; format: ADME, cell-based; conditions: Caco-2, read-out: permeability
[8] = biological target: T4, Glycogen phosphorylase, muscle form (Homo sapiens, UniProt P11217); assay: Inhibition of glycogen phosphorylase b (unknown origin)
T4 sequence (P11217 whole entry): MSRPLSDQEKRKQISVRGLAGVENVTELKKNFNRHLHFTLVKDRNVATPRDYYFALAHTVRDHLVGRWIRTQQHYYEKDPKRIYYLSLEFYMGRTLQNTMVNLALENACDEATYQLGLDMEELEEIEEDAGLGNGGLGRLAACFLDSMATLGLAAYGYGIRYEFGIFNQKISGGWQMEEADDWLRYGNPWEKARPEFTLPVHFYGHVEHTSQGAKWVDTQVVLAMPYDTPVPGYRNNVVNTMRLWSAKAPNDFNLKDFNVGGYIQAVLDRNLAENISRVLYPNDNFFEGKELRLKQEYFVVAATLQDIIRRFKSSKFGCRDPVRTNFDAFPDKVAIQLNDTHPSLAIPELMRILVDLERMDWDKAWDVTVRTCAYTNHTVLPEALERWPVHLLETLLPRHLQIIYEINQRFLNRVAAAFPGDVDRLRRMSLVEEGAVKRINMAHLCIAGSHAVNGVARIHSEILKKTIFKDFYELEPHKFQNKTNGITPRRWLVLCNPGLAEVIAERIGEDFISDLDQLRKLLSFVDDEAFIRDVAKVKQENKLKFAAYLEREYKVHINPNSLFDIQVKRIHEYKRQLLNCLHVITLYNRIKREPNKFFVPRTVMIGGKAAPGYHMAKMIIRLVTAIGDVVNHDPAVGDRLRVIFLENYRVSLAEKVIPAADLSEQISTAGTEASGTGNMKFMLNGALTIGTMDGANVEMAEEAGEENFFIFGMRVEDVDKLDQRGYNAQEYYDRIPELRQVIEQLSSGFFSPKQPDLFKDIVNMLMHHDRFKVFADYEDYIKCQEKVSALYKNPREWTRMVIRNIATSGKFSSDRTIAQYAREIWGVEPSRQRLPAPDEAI
Method in brief: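 Rabbit muscle GPb (5 μg/ml) was assayed at 30 °C in the glycogen-synthesis direction by measuring released inorganic phosphate. Buffer was 30 mM imidazole/HCl pH 6.8 with 60 mM KCl, 0.6 mM EDTA and 0.6 mM DTT. Glycogen 0.2% w/v and AMP 1 mM were held constant, with Glc-1-P at 2-20 mM and varied inhibitor. Enzyme and glycogen were preincubated 15 min, then Glc-1-P was added. Ki was obtained by non-linear regression of initial velocities.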

[9] = biological target: T2, Glycogen phosphorylase, liver form (Rattus norvegicus); assay: Inhibition of glycogen phosphorylase a in Wistar rat hepatocytes assessed as effect on conversion of GPa to GPb forms by measuring GPa level at 25 mM after 30 mins relative to 5 mM glucose; format: cell-based; set-up: scale not given: the % may be the effect or the level left; conditions: Hepatocyte; method in brief: as §1
[10] = biological target: T2, Glycogen phosphorylase, liver form (Rattus norvegicus); assay: Inhibition of glycogen phosphorylase a in Wistar rat hepatocytes assessed as effect on conversion of GPa to GPb forms by measuring GPa level at 25 mM after 30 mins in presence of 9 mM 5-thioglucose relative to 5 mM glucose; format: cell-based; set-up: scale not given: the % may be the effect or the level left; conditions: Hepatocyte; method in brief: as §1

| Ki [4] [µM] | logP [6] | Papp [7] [×10⁻⁶ cm/s] | Compound | also measured |
| --- | --- | --- | --- | --- |
| – | – | – | OC[C@H]1O[C@H](O)[C@H](O)[C@@H](O)[C@@H]1O | Ki [1]: 4.9 mM |
| – | – | – | O=C[C@H](O)[C@@H](O)[C@H](O)[C@H](S)CO | Activity [2]: 106% |
| 8.25 | -0.082 | 5.09 | O=C(COc1ccc(-c2ccccc2)cc1)N[C@@H]1O[C@H](CO)[C@@H](O)[C@H](O)[C@H]1O | Activity [3]: 80.3%; Activity [5]: 84.5% |
| 377 | -0.162 | 8.9 | CCc1ccc([C@H](C)CC(=O)N[C@@H]2O[C@H](CO)[C@@H](O)[C@H](O)[C@H]2O)cc1 | – |
| – | – | – | O=C(NCCOCCOCCNC(=O)c1cc2cc(Cl)ccc2[nH]1)c1cc2cc(Cl)ccc2[nH]1 | IC50 [1]: 6 nM |
| – | – | – | OC[C@H]1O[C@H](O[C@H]2[C@H](O)[C@@H](O)[C@@H](O[C@H]3[C@H](O)[C@@H](O)[C@@H](O[C@H]4[C@H](O)[C@@H](O)[C@@H](O[C@H]5[C@H](O)[C@@H](O)[C@@H](O[C@H]6[C@H](O)[C@@H](O)[C@@H](O[C@H]7[C@H](O)[C@@H](O)C(O)O[C@@H]7CO)O[C@@H]6CO)O[C@@H]5CO)O[C@@H]4CO)O[C@@H]3CO)O[C@@H]2CO)[C@H](O)[C@@H](O)[C@@H]1O (stereo partly specified) | Ki [8]: 1000 µM |
| 48.7 | 0.208 | 9.51 | O=C(CCCc1ccc2c(c1)CCCC2)N[C@@H]1O[C@H](CO)[C@@H](O)[C@H](O)[C@H]1O | Activity [3]: 100%; Activity [5]: 93% |
| – | – | – | O=C(O)C1=C(C(=O)O)NC=CC1 | Ki [8]: 0.0016 µM |
| 4.98 | 0.296 | 9.85 | CC(C)c1ccc(/C=C/C(=O)N[C@@H]2O[C@H](CO)[C@@H](O)[C@H](O)[C@H]2O)cc1 | Activity [3]: 106%; Activity [5]: 105% |
| 5.14 | 0.851 | 8.02 | O=C(/C=C/c1ccc(-c2ccccc2)cc1)N[C@@H]1O[C@H](CO)[C@@H](O)[C@H](O)[C@H]1O | Activity [3]: 83.3%; Activity [5]: 89.4% |
| 75.3 | 0.01 | 7.67 | CC(C)c1ccc(C[C@H](C)C(=O)N[C@@H]2O[C@H](CO)[C@@H](O)[C@H](O)[C@H]2O)cc1 | – |
| – | – | – | OC[C@H]1OC(O)[C@H](O)[C@@H](O)[C@@H]1O (stereo partly specified) | Activity [9]: 64.1%; Activity [10]: 78.7% |
| – | -0.169 | 9.4 | O=C(N[C@@H]1O[C@H](CO)[C@@H](O)[C@H](O)[C@H]1O)C1=Cc2cc(Cl)ccc2OC1 | – |
| – | – | – | O=c1c(O)c(-c2ccc(O)c(O)c2)oc2cc(O)cc(O)c12 [QUERCETIN] | IC50 [1]: 4800 nM |
